For one assay, the target named is Trypsin (Homo sapiens, UniProt P07477+P07478+P35030). The assay is described as follows: Inhibition of trypsin (unknown origin) assessed as reduction in conversion of N-benzoyl-L-arginine ethyl ester hydrochloride to N-benzoyl-L-arginine incubated for 5 mins measured for 30 secs by spectrophotometric method. It is filed as protein assay.
The species named for assay [1] is Homo sapiens. The experiment in a line: (§1) Inhibition of chymotrypsin (unknown origin) assessed as reduction in conversion of N-benzoyl-L-tyrosine ethyl ester to N-benzoyl-L-tyrosine incubated for 3 mins measured for 30 secs by spectrophotometric method.
For another assay, the system named is NCI-H460. The assay is described as follows: Antiproliferative activity against human NCI-H460 cells up to 3 uM after 72 hrs by MTT assay. In kind it is functional, cell-based. The method, boiled down:
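NCI-H460 cells exposed for 72 h to 30 nM–3 μM compound from DMSO stocks, final DMSO 0.1%; apratoxin A (30 nM) positive control; MTT viability end-point, vehicle-treated cells set as 100%.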
For orientation: Tetrazolium dyes change colour on reduction, which living cells bring about.

Assay [2] can be described thus: as §1. More on the design: species or system Homo sapiens.
The species named for assay [3] is Homo sapiens. The experiment in a line: Selectivity ratio of IC50 for chymotrypsin (unknown origin) to IC50 for trypsin (unknown origin).
The next assay concerns HeLa. The assay is described as follows: Antiproliferative activity against human HeLa cells up to 3 uM after 72 hrs by MTT assay. It is filed as functional, cell-based.

Each structure is given as a SMILES string. The source made the active and inactive calls. The rule behind the calls is not given here. *1 amine or outer side, *2 acyl side, *3 side chain or, on linkers, in order; H or OH if unused. Where a SMILES comes first, the peptide text is derived from it. Bridges are numbered along the chain shown (N, C = ends). [ ]: non-standard residue; d: D form. The star is where a group is joined. Ahp(3S,6R)alloIle = CC[C@@H](C)[C@@H](C(=O)[*:2])N1C(=O)[C@@H](N[*:1])CC[C@H]1O; Propanoyl(2R-OMe,3-OSO3H) = CO[C@H](COS(=O)(=O)O)C(=O)*; NMeTyr(3-Br,OMe) = CN[C@@H](Cc1ccc(OC)c(Br)c1)C(=O)O; Cit = NC(=O)NCCC[C@H](N)C(=O)O; Butyryl = CCCC(=O)*

As to `CCCC(=O)N[C@H](CCC(N)=O)C(=O)N[C@@H]1C(=O)N[C@@H](CCCNC(N)=O)C(=O)N[C@H]2CC[C@@H](O)N(C2=O)[C@@H]([C@H](C)CC)C(=O)N(C)[C@@H](Cc2ccc(OC)c(Br)c2)C(=O)N[C@@H](C(C)C)C(=O)O[C@@H]1C` (Butyryl-[dQ]T[Cit][Ahp(3S,6R)alloIle][NMeTyr(3-Br,OMe)]V; ester 2-C), the inhibition result at Trypsin and in the assay listed under Homo sapiens [1] was “Active” throughout. In addition, the result in the assay on NCI-H460 was Active.

In the case of `CC[C@@H](C)[C@H]1C(=O)N(C)[C@@H](Cc2ccc(OC)c(Br)c2)C(=O)N[C@@H]([C@@H](C)CC)C(=O)O[C@H](C)[C@H](NC(=O)[C@H](NC(=O)[C@@H](COS(=O)(=O)O)OC)C(C)C)C(=O)N[C@@H](CCCNC(=N)N)C(=O)N[C@H]2CC[C@@H](O)N1C2=O`, the IC50 at Trypsin is 150 nM; in assay [2] it was greater than 10000 nM. Besides, the Ratio IC50 in the assay listed under Homo sapiens [3] was in the range of 10 to 66. In addition, the outcome with NCI-H460 and with HeLa was inactive.

For `CC[C@@H](C)[C@H]1C(=O)N(C)[C@@H](Cc2ccc(OC)c(Br)c2)C(=O)N[C@@H]([C@@H](C)CC)C(=O)O[C@H](C)[C@H](NC(=O)[C@@H](NC(=O)[C@@H](COS(=O)(=O)O)OC)C(C)C)C(=O)N[C@@H](CCCCN)C(=O)N[C@H]2CC[C@@H](O)N1C2=O`, the IC50 amounted to 72 nM at Trypsin and 1400 nM in assay [2]. The Ratio IC50 in the assay filed under Homo sapiens [3] was 19. The result in the assay on NCI-H460 and with HeLa was inactive.

As for `CC[C@@H](C)[C@H]1C(=O)N(C)[C@@H](Cc2ccc(OC)c(Br)c2)C(=O)N[C@@H]([C@@H](C)CC)C(=O)O[C@H](C)[C@H](NC(=O)[C@@H](NC(=O)[C@@H](COS(=O)(=O)O)OC)[C@@H](C)CC)C(=O)N[C@@H](CCCCN)C(=O)N[C@H]2CC[C@@H](O)N1C2=O` ({Propanoyl(2R-OMe,3-OSO3H)}-ITK[Ahp(3S,6R)alloIle][NMeTyr(3-Br,OMe)]I; ester 2-C), the IC50 is 1000 nM at Trypsin and greater than 10000 nM in assay [2]. The Ratio IC50 in the assay listed under Homo sapiens [3] lay in the range of 10 to 66. Moreover, the result in the assay on NCI-H460 and in the assay with HeLa was inactive.

For `CC[C@@H](C)[C@H]1C(=O)N(C)[C@@H](Cc2ccc(OC)c(Br)c2)C(=O)N[C@@H]([C@@H](C)CC)C(=O)O[C@H](C)[C@H](NC(=O)[C@H](NC(=O)[C@H](O)COS(=O)(=O)O)C(C)C)C(=O)N[C@@H](CCCCN)C(=O)N[C@H]2CC[C@@H](O)N1C2=O`, the IC50 was 160 nM at Trypsin and greater than 10000 nM in assay [2]. Also, in the assay filed under Homo sapiens [3], the Ratio IC50 lay within 10 to 66. Further, the result with NCI-H460 and in the assay on HeLa was inactive.

On to `CC[C@@H](C)[C@H]1C(=O)N(C)[C@@H](Cc2ccc(OC)c(Br)c2)C(=O)N[C@@H]([C@@H](C)CC)C(=O)O[C@H](C)[C@H](NC(=O)[C@H](NC(=O)[C@@H](COS(=O)(=O)O)OC)C(C)C)C(=O)N[C@@H](CCCCN)C(=O)N[C@H]2CC[C@@H](O)N1C2=O`, for which the IC50 on Trypsin is 190 nM; in assay [2] it was greater than 10000 nM. Moreover, the Ratio IC50 in the assay listed under Homo sapiens [3] is 10 to 66. Besides, the result in the assay on NCI-H460 and in the assay on HeLa was inactive.

Usually IC50 stands for the midpoint of a concentration-inhibition curve.

Values taken from ChEMBL document CHEMBL4145604, “Jizanpeptins, Cyanobacterial Protease Inhibitors from a Symploca sp. Cyanobacterium Collected in the Red Sea” (J Nat Prod, 2018).
